{"source": "ChEMBL document CHEMBL3758101", "about": "“Synthesis and biological evaluation of fluorinated 1,5-diarylpyrrole-3-alkoxyethyl ether derivatives as selective COX-2 inhibitors endowed with anti-inflammatory activity” (Eur J Med Chem, 2016)", "key": {"[1]": {"system": "Mus musculus", "test": "Antinociceptive activity in CD1 albino mouse model of acetic acid-induced visceral pain assessed as number of writhes at 20 mg/kg, po pretreated for 30 mins before acetic acid challenge measured after 5 mins (reference value: 30.5 +/- 1.7)", "type": "functional"}, "[2]": {"system": "Mus musculus", "test": "Antinociceptive activity in CD1 albino mouse model of acetic acid-induced visceral pain assessed as number of writhes at 10 mg/kg, po pretreated for 60 mins before acetic acid challenge measured after 5 mins (reference value: 32.5 +/- 2.4)", "type": "functional"}, "[3]": {"system": "Mus musculus", "test": "Antinociceptive activity in CD1 albino mouse model of acetic acid-induced visceral pain assessed as number of writhes at 20 mg/kg, po pretreated for 60 mins before acetic acid challenge measured after 5 mins (reference value: 32.5 +/- 2.4)", "type": "functional"}, "[4]": {"system": "Mus musculus", "test": "Antinociceptive activity in po dosed CD1 albino mouse model of acetic acid-induced visceral pain assessed as number of writhes pretreated for 30 to 60 mins before acetic acid challenge measured after 5 mins", "type": "functional, organism-based"}, "[5]": {"system": "Rattus norvegicus", "test": "Antihyperalgesic effect in Sprague-Dawley rat model of monosodium iodoacetate-induced osteoarthritis assessed as withdrawal threshold at 3 mg/kg, ip administered 14 days post MIA challenge measured after 30 mins by paw pressure test (reference value: 37.8 +/- 3.3 g)", "type": "functional", "outline": "(§1)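 Male Sprague–Dawley rats (200–250 g). MIA (2 mg/25 µL) was injected into the left tibiotarsal joint on day 0 under 2% isoflurane; controls received 25 µL saline. On day 14 compound or vehicle was given at time 0. Paw pressure threshold (g) was read with an analgesimeter using a blunt conical probe on the dorsal paw at 30, 60, 90 and 120 min. Mean ± s.e.m., 6 rats.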"}, "[6]": {"system": "Rattus norvegicus", "test": "Antihyperalgesic effect in Sprague-Dawley rat model of monosodium iodoacetate-induced osteoarthritis assessed as withdrawal threshold at 10 mg/kg, ip administered 14 days post MIA challenge measured after 30 mins by paw pressure test (reference value: 37.8 +/- 3.3 g)", "type": "functional", "outline": "as §1"}, "[7]": {"system": "Rattus norvegicus", "test": "Antihyperalgesic effect in Sprague-Dawley rat model of monosodium iodoacetate-induced osteoarthritis assessed as withdrawal threshold at 20 mg/kg, ip administered 14 days post MIA challenge measured after 30 mins by paw pressure test (reference value: 37.8 +/- 3.3 g)", "type": "functional", "outline": "as §1"}, "[8]": {"system": "Rattus norvegicus", "test": "Antihyperalgesic effect in Sprague-Dawley rat model of monosodium iodoacetate-induced osteoarthritis assessed as withdrawal threshold at 3 mg/kg, ip administered 14 days post MIA challenge measured after 60 mins by paw pressure test (reference value: 36.1 +/- 3.5 g)", "type": "functional", "outline": "as §1"}, "[9]": {"system": "Rattus norvegicus", "test": "Antihyperalgesic effect in Sprague-Dawley rat model of monosodium iodoacetate-induced osteoarthritis assessed as withdrawal threshold at 20 mg/kg, ip administered 14 days post MIA challenge measured after 60 mins by paw pressure test (reference value: 36.1 +/- 3.5 g)", "type": "functional", "outline": "as §1"}, "[10]": {"system": "Rattus norvegicus", "test": "Antihyperalgesic effect in Sprague-Dawley rat model of monosodium iodoacetate-induced osteoarthritis assessed as withdrawal threshold at 20 mg/kg, ip administered 14 days post MIA challenge measured after 90 mins by paw pressure test (reference value: 37.8 +/- 3.1 g)", "type": "functional", "outline": "as §1"}, "[11]": {"system": "HaCaT", "test": "Antiproliferative activity against human HaCaT cells after 24 hrs by BrdU incorporation assay", "type": "functional, cell-based", "outline": "(§2)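 HaCaT human keratinocytes were grown in high-glucose DMEM with 10% FBS and 2 mM L-glutamine at 37 °C and 5% CO2 to 80% confluency. Cells were treated 24 h with compound at 1, 10 or 50 µM (final DMSO ≤0.1%). Proliferation was read by BrdU incorporation as % of DMSO control; three experiments.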"}, "[12]": {"system": "HaCaT", "test": "Antiproliferative activity against human HaCaT cells at 10 uM after 24 hrs by BrdU incorporation assay", "type": "functional, cell-based", "outline": "as §2"}, "[13]": {"system": "HaCaT", "test": "Antiproliferative activity against human HaCaT cells at 1 uM after 24 hrs by BrdU incorporation assay", "type": "functional, cell-based", "outline": "as §2"}, "[14]": {"species_on_record": "Mus musculus", "test": "Selectivity ratio of IC50 for mouse COX-1 to IC50 for mouse COX-2", "outline": "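In J774 cells, the ratio was taken as COX-1 IC50 over COX-2 IC50. COX-1 activity: 15 min compound pretreatment, then 30 min with 15 µM arachidonic acid. COX-2 activity: 24 h LPS (10 µg/mL) induction with compound. PGE2 was measured by RIA in both; IC50 values came from sigmoidal fits of three experiments.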"}, "[15]": {"system": "Rattus norvegicus", "test": "Antiinflammatory activity in Sprague-Dawley rat model of carrageenan-induced paw edema assessed as paw volume at 3 mg/kg, po administered 2 hrs post carrageenan challenge measured after 90 mins by plethysmometry (reference value: 37.2 +/- 3.4 ml)", "type": "functional"}, "[16]": {"system": "Rattus norvegicus", "test": "Antiinflammatory activity in Sprague-Dawley rat model of carrageenan-induced paw edema assessed as volume of paw edema at 3 mg/kg, po administered 2 hrs post carrageenan challenge measured after 60 mins by plethysmometry (reference value: 2.73 +/- 0.07 ml)", "type": "functional"}, "[17]": {"system": "Rattus norvegicus", "test": "Antiinflammatory activity in Sprague-Dawley rat model of carrageenan-induced paw edema assessed as paw volume at 10 mg/kg, po administered 2 hrs post carrageenan challenge measured after 90 mins by plethysmometry (reference value: 37.2 +/- 3.4 ml)", "type": "functional"}, "[18]": {"system": "Rattus norvegicus", "test": "Antiinflammatory activity in Sprague-Dawley rat model of carrageenan-induced […] at 10 mg/kg, po administered 2 hrs post carrageenan challenge measured after 120 mins by […] (reference value: 34.5 +/- 4.4 ml)", "type": "functional"}, "[19]": {"system": "Rattus norvegicus", "test": "Antiinflammatory activity in Sprague-Dawley rat model of carrageenan-induced paw edema assessed as volume of paw edema at 10 mg/kg, po administered 2 hrs post carrageenan challenge measured after 60 mins by plethysmometry (reference value: 2.73 +/- 0.07 ml)", "type": "functional"}}, "note": "Active and inactive are the calls of the source.", "data": [{"smiles": "Cc1c(CCOCCCF)cc(-c2ccc(S(C)(=O)=O)cc2)n1-c1ccc(F)cc1", "values": [{"measurement": "Activity", "setting": "[1]", "value": 10.7}, {"measurement": "Activity", "setting": "[2]", "value": 17.7}, {"measurement": "Activity", "setting": "[3]", "value": 16.9}, {"measurement": "Activity", "setting": "[4]", "value": "Dose-dependent effect"}, {"measurement": "Activity", "setting": "[5]", "value": 47.9, "unit": "g"}, {"measurement": "Activity", "setting": "[6]", "value": 50.3, "unit": "g"}, {"measurement": "Activity", "setting": "[7]", "value": 51.3, "unit": "g"}, {"measurement": "Activity", "setting": "[8]", "value": 45.4, "unit": "g"}, {"measurement": "Activity", "setting": "[9]", "value": 54.5, "unit": "g"}, {"measurement": "Activity", "setting": "[10]", "value": 43.8, "unit": "g"}, {"measurement": "Activity", "setting": "[11]", "value": "Dose-dependent effect"}, {"measurement": "Activity", "setting": "[12]", "value": "Active"}, {"measurement": "Activity", "setting": "[13]", "value": "inactive"}, {"measurement": "Ratio IC50", "setting": "[14]", "value": "> 14300"}, {"measurement": "Activity", "setting": "[15]", "value": 44.8, "unit": "g"}, {"measurement": "Activity", "setting": "[16]", "value": 2.38, "unit": "mL"}, {"measurement": "Activity", "setting": "[17]", "value": 47.2, "unit": "g"}, {"measurement": "Activity", "setting": "[18]", "value": 38.1, "unit": "g"}, {"measurement": "Activity", "setting": "[19]", "value": 2.15, "unit": "mL"}]}]}
